Reference: ChEMBL document CHEMBL1955723, “Discovery and synthesis of namalide reveals a new anabaenopeptin scaffold and peptidase inhibitor” (J Med Chem, 2012)
The source made the active and inactive calls. The calls are words filed in the database; no cut-off is given here.

How the values were obtained:
[1] = Solubility of the compound; format: physicochemical
[2] = target: T1, Carboxypeptidase A1 (Bos taurus) (UniProt P00730); assay: Inhibition of bovine pancreas carboxypeptidase A using N-(4-methoxyphenylazoformyl)-phenylalanine as substrate at 30 uM after 5 mins by colorimetry
T1 sequence (whole entry): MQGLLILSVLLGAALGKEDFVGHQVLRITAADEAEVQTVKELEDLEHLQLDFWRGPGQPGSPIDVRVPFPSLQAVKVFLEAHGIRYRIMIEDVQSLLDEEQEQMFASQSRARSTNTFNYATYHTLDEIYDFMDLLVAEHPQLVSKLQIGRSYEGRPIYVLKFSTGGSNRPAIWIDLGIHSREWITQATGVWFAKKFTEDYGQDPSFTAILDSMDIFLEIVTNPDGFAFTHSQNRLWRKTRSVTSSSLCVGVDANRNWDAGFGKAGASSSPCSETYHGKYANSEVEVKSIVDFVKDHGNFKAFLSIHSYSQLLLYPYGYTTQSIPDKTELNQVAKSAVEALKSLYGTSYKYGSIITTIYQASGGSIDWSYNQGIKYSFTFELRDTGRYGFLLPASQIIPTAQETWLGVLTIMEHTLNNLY

[3] = target: T2, Carboxypeptidase B2 (Homo sapiens) (UniProt Q96IY4); assay: Inhibition of carboxypeptidase U at 60 ug/mL
T2 sequence (whole entry): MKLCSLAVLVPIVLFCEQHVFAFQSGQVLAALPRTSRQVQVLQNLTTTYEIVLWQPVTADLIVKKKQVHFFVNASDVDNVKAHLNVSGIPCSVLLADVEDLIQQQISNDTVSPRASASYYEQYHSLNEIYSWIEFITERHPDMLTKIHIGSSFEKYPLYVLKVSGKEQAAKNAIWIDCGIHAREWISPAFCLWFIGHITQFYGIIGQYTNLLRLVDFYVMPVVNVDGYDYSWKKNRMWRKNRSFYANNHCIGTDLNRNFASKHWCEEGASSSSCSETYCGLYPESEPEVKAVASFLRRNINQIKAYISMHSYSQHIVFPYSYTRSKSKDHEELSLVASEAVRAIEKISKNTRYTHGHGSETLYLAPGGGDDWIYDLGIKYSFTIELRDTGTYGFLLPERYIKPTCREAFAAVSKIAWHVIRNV
Outline: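 CPU (activated TAFI) assayed with a commercial TAFIa kit per manufacturer's instructions, run like the CPA/chymotrypsin assays; compounds tested up to 60 μg/mL.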

[4] = Inhibition of alpha chymotrypsin using N-benzoyl-L-tyrosine ethyl ester as substrate at 60 ug/mL after 5 mins by colorimetry
Outline: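 α-Chymotrypsin, 1 U, 25 °C, in a 10 mm quartz cuvette, 200 μL final; inhibitor from DMSO (typically 1 mM stock, 10 μL) or DMSO alone. Absorbance read at 256 nm after 5 min incubation; tested up to 60 μg/mL.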

Carboxypeptidase A1 = target: T3, Carboxypeptidase A1 (Bos taurus, UniProt P00730); assay: Inhibition of bovine pancreas carboxypeptidase A using N-(4-methoxyphenylazoformyl)-phenylalanine as substrate after 5 mins by colorimetry
T3 sequence (P00730 whole entry): T1 sequence (whole entry)
Outline: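 Bovine pancreas CPA, 1 U, 25 °C, 200 μL final; inhibitor added from DMSO (typically 1 mM stock, 10 μL) or DMSO alone. Absorbance at 350 nm after 5 min. Curves fitted to %inhibition=[…].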

SMILES	solubility [1]	inhibition [2]	inhibition [3]	inhibition [4]	IC50 (Carboxypeptidase A1)
CC[C@@H](C)[C@@H]1NC(=O)[C@H](NC(=O)N[C@@H](Cc2ccccc2)C(=O)O)CCCCNC(=O)[C@H](Cc2ccccc2)NC1=O	Insoluble	inactive			
CC[C@H](C)[C@@H]1NC(=O)[C@H](NC(=O)N[C@@H](Cc2ccccc2)C(=O)O)CCCCNC(=O)[C@H](Cc2ccccc2)NC1=O [NAMALIDE]			inactive	inactive	250 nM
CC[C@H](C)[C@@H]1NC(=O)[C@H](N)CCCCNC(=O)[C@H](Cc2ccccc2)NC1=O		inactive	inactive	inactive	
CC[C@H](C)[C@@H]1NC(=O)[C@@H](NC(=O)N[C@@H](Cc2ccccc2)C(=O)O)CCCCNC(=O)[C@H](Cc2ccccc2)NC1=O		inactive	inactive	inactive	
CC[C@H](C)[C@@H]1NC(=O)[C@H](NC(=O)N[C@@H](Cc2ccccc2)C(=O)O)CCCCNC(=O)[C@H](Cc2ccccc2)NC(=O)[C@H]([C@@H](C)CC)NC(=O)[C@H](NC(=O)N[C@@H](Cc2ccccc2)C(=O)O)CCCCNC(=O)[C@H](Cc2ccccc2)NC1=O		inactive			
CC[C@H](C)[C@H](NC(=O)[C@@H](CCCCN)NC(=O)N[C@@H](Cc1ccccc1)C(=O)O)C(=O)N[C@@H](Cc1ccccc1)C(N)=O			inactive	inactive	4500 nM
